Experimental findings from ChEMBL document CHEMBL2331439 (J Med Chem, 2013) are described below.

The target in assay [1] is Rho-associated protein kinase 1 (Homo sapiens) (UniProt Q13464). Kind of assay: Inhibition of recombinant ROCK1 (unknown origin) at 5 uM by FRET-based Z'-LYTE assay. A digest of the protocol:
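Z'-LYTE FRET peptide (coumarin/fluorescein) phosphorylation was followed by protease development. Wells included a protease control for interference with development and a fluorescence control for interference with the FRET read. Values above 100% or below 0% were treated as maximal or no inhibition.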

Assay [2] addresses T1, Serine/threonine-protein kinase Nek1 (Homo sapiens, UniProt Q96PY6).
T1 sequence (Q96PY6 whole entry): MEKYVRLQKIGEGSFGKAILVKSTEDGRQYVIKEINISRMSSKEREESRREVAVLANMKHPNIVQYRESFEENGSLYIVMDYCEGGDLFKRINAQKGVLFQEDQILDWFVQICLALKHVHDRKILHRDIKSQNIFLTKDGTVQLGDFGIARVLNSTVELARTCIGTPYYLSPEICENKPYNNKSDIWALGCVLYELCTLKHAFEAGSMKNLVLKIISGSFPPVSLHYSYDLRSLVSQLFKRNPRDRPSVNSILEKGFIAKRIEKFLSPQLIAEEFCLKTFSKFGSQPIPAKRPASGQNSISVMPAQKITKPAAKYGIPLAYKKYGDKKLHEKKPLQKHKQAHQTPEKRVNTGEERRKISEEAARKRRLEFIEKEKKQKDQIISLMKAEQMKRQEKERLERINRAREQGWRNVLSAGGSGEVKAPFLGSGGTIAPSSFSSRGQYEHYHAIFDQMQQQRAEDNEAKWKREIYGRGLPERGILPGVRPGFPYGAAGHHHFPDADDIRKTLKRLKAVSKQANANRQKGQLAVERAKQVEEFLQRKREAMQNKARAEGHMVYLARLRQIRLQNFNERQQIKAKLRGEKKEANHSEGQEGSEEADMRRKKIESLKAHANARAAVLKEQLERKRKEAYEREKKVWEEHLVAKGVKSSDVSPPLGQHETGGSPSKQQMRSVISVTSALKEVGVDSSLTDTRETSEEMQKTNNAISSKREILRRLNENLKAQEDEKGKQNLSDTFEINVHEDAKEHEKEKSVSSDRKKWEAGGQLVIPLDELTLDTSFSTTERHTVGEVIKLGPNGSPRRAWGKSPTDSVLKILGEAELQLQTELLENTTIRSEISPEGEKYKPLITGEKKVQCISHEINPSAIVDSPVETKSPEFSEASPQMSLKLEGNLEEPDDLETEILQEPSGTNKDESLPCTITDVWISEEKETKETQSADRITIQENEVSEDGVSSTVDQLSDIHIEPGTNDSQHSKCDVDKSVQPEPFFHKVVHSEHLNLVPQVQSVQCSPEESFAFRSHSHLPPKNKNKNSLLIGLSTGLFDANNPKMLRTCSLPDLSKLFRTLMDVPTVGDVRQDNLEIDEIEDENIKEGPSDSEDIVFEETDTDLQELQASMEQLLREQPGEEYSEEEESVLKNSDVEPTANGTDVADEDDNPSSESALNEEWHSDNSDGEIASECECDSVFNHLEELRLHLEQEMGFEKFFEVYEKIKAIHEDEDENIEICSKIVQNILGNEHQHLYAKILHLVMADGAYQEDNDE
Put plainly: Inhibition of recombinant NEK1 (unknown origin) by FRET-based Z'-LYTE assay.

Chain of Rho-associated protein kinase 1 (Homo sapiens) (Q13464 2-1354 limits assumed): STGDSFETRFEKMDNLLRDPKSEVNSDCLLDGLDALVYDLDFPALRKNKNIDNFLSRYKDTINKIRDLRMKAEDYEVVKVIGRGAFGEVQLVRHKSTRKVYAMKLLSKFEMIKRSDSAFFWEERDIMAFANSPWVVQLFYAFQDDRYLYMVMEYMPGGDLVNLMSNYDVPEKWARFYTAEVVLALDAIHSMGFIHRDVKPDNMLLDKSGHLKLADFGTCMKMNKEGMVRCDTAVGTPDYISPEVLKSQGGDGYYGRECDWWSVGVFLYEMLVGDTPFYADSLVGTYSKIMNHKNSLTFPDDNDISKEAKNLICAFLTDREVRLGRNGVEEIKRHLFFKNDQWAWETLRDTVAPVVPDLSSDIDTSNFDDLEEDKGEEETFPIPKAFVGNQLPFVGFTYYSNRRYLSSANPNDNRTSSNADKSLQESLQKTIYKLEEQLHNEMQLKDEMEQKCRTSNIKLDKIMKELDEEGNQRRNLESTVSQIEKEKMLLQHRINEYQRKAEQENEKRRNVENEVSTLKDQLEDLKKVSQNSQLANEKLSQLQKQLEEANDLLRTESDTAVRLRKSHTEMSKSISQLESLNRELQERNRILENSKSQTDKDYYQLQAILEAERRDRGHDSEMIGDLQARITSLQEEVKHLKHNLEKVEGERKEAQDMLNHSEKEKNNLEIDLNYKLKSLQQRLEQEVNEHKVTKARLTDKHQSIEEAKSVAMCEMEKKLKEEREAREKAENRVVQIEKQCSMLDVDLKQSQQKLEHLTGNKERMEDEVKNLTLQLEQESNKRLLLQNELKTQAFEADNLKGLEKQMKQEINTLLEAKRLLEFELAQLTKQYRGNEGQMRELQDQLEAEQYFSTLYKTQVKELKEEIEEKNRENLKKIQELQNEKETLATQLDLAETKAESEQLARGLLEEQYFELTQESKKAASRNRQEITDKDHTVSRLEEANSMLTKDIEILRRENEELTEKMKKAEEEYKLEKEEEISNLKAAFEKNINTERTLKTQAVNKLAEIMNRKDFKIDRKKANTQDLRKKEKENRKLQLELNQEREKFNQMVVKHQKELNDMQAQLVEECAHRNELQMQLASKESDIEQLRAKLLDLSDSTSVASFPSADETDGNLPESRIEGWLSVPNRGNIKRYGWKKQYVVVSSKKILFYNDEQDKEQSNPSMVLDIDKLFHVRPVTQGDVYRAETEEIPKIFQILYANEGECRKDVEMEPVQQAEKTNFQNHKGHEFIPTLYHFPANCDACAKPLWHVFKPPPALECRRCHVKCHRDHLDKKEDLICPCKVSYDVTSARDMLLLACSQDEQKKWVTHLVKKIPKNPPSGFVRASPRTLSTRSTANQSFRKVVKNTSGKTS

Broadly, the inhibition is the drop in the measured response relative to a control, in per cent. Broadly, the IC50 is the concentration at which inhibition is half-maximal. With `O=C1/C(=C/c2ccccn2)CNC/C1=C\c1ccccn1`, the inhibition in assay [1] came to 58%. In assay [2], the IC50 amounted to 0.5 µM.
